The values that follow come from ChEMBL document CHEMBL4680220, “Synthesis and biological evaluation of acridine-based histone deacetylase inhibitors as multitarget agents against Alzheimer's disease” (Eur J Med Chem, 2020).

The target in one data set is Histone deacetylase 9 (Homo sapiens, UniProt Q9UKV0). Nature of the data set: Inhibition of recombinant human C-terminal His-tagged HDAC9 (604 to 1066 residues) expressed in baculovirus infected Sf9 cells using fluorogenic HDAC 2A substrate preincubated for 5 mins followed by substrate addition and measured after 30 mins by fluorescence assay.
Data set [1] concerns the target T1, Protein deacetylase HDAC6 (Homo sapiens, UniProt Q9UBN7).
T1 sequence (Q9UBN7 whole entry): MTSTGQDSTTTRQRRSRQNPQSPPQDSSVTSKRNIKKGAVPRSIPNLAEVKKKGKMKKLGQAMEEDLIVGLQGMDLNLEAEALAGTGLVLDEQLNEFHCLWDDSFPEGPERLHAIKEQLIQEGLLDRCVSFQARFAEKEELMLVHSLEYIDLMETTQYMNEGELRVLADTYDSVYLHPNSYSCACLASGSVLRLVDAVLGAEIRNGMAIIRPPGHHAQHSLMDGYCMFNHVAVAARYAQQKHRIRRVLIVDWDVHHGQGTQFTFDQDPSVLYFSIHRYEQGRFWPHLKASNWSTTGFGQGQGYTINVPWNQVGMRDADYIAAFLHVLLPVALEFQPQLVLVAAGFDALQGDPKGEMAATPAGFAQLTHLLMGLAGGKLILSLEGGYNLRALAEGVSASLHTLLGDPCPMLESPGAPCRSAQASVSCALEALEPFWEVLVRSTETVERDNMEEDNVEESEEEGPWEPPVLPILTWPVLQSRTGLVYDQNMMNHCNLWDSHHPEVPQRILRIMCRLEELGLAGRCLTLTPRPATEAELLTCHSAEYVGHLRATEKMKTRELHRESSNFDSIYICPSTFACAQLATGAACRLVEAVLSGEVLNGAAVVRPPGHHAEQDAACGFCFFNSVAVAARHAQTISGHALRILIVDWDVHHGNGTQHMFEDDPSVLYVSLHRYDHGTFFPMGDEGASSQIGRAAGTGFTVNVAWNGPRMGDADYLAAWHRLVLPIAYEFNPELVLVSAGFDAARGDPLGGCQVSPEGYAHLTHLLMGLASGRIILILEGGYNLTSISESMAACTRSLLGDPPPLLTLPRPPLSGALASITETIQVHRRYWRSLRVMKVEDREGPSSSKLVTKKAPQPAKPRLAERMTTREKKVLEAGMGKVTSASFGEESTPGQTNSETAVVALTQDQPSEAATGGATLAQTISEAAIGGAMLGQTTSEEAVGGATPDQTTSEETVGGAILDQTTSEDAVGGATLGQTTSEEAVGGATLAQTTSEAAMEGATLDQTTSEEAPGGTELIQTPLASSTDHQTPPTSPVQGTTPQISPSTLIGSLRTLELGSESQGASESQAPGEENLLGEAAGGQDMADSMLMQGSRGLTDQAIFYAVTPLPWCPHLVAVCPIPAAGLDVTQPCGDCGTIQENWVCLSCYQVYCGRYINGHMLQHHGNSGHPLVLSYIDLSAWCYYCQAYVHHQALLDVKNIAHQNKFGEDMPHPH
Nature of the data set: Inhibition of recombinant human full-length N-terminal GST-tagged HDAC6 expressed in baculovirus infected Sf9 insect cells using Boc-Lys(Ac)-AMC as substrate preincubated for 5 mins followed by substrate addition and measured after 30 mins by fluorescence assay.

The target of data set [2] is Amyloid-beta precursor protein (Homo sapiens, UniProt P05067). Nature of the data set: Disaggregation of self-induced amyloid beta (1 to 42) (unknown origin) preformed fibrils at 10 uM measured after 24 hrs by thioflavin-T fluorescence assay relative to control. In short, it runs like this:
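Aβ1-42 (10 µM) with 10 µM ThT and 1 mM EDTA in 50 mM phosphate buffer (150 mM NaCl, pH 7.4) pre-aggregated 24 h at 37 °C, 700 rpm; fluorescence read (ex 440/em 486 nm). Compound then added and incubated a further 24 h at 37 °C before re-reading. Disaggregation = (first − second reading)/first reading. Triplicate.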

In another data set the target is Histone deacetylase 1 (Homo sapiens, UniProt Q13547). Nature of the data set: Inhibition of recombinant human C-terminal FLAG/His-tagged HDAC1 (1 to 482 residues) expressed in Sf9 insect cells using fluor de lys SIRT1 as substrate preincubated for 5 mins followed by substrate addition and measured after 30 mins by fluorescence assay.
Sequence of Histone deacetylase 1 (Q13547 whole entry, the tested form may be a part): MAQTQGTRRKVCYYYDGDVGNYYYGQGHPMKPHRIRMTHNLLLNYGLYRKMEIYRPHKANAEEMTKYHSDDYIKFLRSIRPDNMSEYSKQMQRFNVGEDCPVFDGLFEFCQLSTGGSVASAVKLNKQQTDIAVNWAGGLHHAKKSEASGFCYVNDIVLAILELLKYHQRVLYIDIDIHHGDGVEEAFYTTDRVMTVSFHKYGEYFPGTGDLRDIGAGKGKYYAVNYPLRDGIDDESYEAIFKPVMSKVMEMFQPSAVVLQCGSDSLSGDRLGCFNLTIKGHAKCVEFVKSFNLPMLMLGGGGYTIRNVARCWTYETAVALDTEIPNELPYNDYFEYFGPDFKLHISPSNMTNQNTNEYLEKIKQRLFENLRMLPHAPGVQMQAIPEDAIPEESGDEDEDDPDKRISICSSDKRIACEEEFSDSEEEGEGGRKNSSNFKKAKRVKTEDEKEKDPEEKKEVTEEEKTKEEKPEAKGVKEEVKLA
Another data set has as its target Histone deacetylase 2 (Homo sapiens, UniProt Q92769). Nature of the data set: biochemical. The data set is classed as cell-based, Sf9.
Data set [3] addresses Histone deacetylase 3/Nuclear receptor corepressor 2 (HDAC3/NCoR2) (Homo sapiens, UniProt O15379). Nature of the data set: Inhibition of human recombinant C-terminal His-tagged HDAC3 (1 to 428 residues)/N-terminal GST-tagged NCOR2 (395 to 489 residus) expressed in baculovirus infected Sf9 insect cells using fluor de lys SIRT1 as substrate preincubated for 5 mins followed by substrate addition and measured after 30 mins by fluorescence assay.

The target of data set [4] is Class 1 histone deacetylase (Homo sapiens, UniProt Q13547+O15379+Q92769+Q9BY41). Nature of the data set: Inhibition of Class 1 HDAC in […] cells assessed as increase in acetylated Histone H3 level measured after 24 hrs by Western blot analysis. The data set is classed as cell-based. Particulars: for inhibition: Mus musculus. In general terms: In western blotting, separated proteins are transferred to a membrane and probed.

Data set [5] addresses T1, Protein deacetylase HDAC6. Nature of the data set: Inhibition of HDAC6 in […] cells assessed as increase in alpha-tubulin acetylation measured after 24 hrs by Western blot analysis. The data set is classed as cell-based, Mus musculus.
A further data set deals with Hippocampal neurone. Nature of the data set: Induction of neurite outgrowth in Sprague-Dawley rat primary hippocampal neurons assessed as increase in number of axonal and dendritic neurite incubated for 3 days by DAPI staining based immunofluorescence microscopic analysis. In kind it is functional. The settings on record: time 3.0 day. In short, it runs like this:
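Primary hippocampal neurons from embryonic Sprague-Dawley rats, plated on poly-D-lysine and kept in B27-neurobasal medium. Treated with DMSO or compound from DIV3 for three days, fixed at DIV6 in 4% paraformaldehyde. Axons stained with anti-tau, dendrites with anti-MAP2, nuclei with DAPI; fluorescence microscopy. At least 20 neurons traced for number and length of primary, secondary and tertiary neurites.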

A short description of data set [6]: Half life in human liver microsomes at 1 uM preincubated for 3 mins followed by NADPH addition and measured up to 60 mins by LC-MS/MS analysis. In kind it is ADME, Microsome. Particulars: time <=63 min. In short, it runs like this:
(§1)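 Mixed-gender human liver microsomes with test article at 1 µM final. Testosterone (5 µM) run separately as control. Mixture without cofactor equilibrated 3 min at 37 °C in a shaking water bath, then started with cofactor. Aliquots taken at 0, 10, 20, 30 and 60 min. CLint = k/P, where k is the elimination rate constant and P is the incubation protein concentration.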
Background: Liver microsomes are vesicles of endoplasmic reticulum, rich in cytochrome P450 enzymes.

Data set [7] can be described thus: Intrinsic clearance in human liver microsomes at 1 uM preincubated for 3 mins followed by NADPH addition and measured up to 60 mins by LC-MS/MS analysis. The data set is classed as ADME, Microsome. The settings on record: 1 h, time <=63 min. In short, it runs like this:
as §1

The test system of a further data set is MDR1. Nature of the data set: Apparent permeability of compound in MDCK-MDR1 cells at 5 uM measured after 2 hrs by LC-MS/MS analysis. The data set is classed as ADME, cell-based, Canis lupus familiaris. Particulars: dog. In short, it runs like this:
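MDR1-MDCK monolayers grown to confluence on collagen-coated microporous membranes. Test article dosed at 5 µM apical (A-to-B) or basolateral (B-to-A) in HBSS with 10 mM HEPES, 15 mM glucose, pH 7.4; receiver buffer has 1% BSA. 37 °C, 5% CO2; donor and receiver sampled at 120 min, quantified by LC-MS/MS (ESI). Duplicate determinations; lucifer yellow flux checks monolayer integrity. Efflux ratio = Papp(B-A)/Papp(A-B).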

The term IC50 denotes the concentration that inhibits the measured activity by half. A word on the inhibition: it is the percentage by which the read-out fell short of the control. What is called EC50 is the midpoint of the concentration-response curve. Broadly, the half-life is the time in which the quantity being followed falls by half. Read a low half-life as fast loss. The term Papp denotes a coefficient for how fast a substance crosses the barrier.

The structures appear in SMILES notation.

Sequence of Amyloid-beta precursor protein (P05067 whole entry): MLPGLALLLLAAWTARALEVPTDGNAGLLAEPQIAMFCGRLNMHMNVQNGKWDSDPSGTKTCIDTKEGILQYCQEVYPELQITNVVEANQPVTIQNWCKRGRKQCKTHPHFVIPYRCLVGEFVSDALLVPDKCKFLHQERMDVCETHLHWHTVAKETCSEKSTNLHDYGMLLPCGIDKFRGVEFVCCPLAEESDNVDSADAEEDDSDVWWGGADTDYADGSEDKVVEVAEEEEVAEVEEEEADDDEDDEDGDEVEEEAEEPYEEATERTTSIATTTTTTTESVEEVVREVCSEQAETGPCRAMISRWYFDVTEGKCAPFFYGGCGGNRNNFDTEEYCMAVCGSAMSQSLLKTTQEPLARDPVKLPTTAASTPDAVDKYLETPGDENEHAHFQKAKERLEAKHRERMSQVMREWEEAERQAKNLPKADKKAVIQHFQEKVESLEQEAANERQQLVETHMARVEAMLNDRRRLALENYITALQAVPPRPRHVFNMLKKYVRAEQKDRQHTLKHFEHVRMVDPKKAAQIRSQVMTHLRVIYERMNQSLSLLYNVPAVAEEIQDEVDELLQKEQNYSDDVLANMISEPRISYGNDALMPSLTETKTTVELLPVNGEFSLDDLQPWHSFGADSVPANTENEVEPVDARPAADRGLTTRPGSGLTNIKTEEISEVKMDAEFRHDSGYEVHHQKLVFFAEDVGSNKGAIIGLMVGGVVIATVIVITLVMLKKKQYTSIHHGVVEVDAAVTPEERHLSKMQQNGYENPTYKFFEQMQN
Sequence of Histone deacetylase 2 (Q92769 whole entry, the tested form may be a part): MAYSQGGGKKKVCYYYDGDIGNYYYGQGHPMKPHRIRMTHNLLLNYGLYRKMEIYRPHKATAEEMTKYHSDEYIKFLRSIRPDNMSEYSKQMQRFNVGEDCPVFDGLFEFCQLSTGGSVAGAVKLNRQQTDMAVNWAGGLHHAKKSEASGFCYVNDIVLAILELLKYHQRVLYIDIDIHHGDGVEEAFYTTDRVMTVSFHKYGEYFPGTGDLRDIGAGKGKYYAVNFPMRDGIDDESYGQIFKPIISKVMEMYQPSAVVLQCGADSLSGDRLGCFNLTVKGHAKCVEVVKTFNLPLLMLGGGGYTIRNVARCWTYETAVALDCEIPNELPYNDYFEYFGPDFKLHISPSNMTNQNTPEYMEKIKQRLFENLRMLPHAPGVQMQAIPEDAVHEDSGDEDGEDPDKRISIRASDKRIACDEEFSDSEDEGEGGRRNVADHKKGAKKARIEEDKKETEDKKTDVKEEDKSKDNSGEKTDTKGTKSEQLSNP
Sequence of Histone deacetylase 3/Nuclear receptor corepressor 2 (HDAC3/NCoR2) (O15379 whole entry, the tested form may be a part): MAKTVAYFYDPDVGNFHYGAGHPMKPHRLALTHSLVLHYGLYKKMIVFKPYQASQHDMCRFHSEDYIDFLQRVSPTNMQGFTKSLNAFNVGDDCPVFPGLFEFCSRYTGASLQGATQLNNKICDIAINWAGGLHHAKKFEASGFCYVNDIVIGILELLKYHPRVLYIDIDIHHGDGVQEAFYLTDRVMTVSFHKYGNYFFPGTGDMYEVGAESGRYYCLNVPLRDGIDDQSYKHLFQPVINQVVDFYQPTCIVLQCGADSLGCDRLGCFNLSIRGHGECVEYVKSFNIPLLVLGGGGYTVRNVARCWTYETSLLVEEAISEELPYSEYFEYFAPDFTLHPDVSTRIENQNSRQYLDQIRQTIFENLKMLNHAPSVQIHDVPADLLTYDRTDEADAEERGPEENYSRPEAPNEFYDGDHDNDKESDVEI
Sequence of Histone deacetylase 3/Nuclear receptor corepressor 2 (HDAC3/NCoR2) (Q9Y618 whole entry, further chain, the tested form may be a part): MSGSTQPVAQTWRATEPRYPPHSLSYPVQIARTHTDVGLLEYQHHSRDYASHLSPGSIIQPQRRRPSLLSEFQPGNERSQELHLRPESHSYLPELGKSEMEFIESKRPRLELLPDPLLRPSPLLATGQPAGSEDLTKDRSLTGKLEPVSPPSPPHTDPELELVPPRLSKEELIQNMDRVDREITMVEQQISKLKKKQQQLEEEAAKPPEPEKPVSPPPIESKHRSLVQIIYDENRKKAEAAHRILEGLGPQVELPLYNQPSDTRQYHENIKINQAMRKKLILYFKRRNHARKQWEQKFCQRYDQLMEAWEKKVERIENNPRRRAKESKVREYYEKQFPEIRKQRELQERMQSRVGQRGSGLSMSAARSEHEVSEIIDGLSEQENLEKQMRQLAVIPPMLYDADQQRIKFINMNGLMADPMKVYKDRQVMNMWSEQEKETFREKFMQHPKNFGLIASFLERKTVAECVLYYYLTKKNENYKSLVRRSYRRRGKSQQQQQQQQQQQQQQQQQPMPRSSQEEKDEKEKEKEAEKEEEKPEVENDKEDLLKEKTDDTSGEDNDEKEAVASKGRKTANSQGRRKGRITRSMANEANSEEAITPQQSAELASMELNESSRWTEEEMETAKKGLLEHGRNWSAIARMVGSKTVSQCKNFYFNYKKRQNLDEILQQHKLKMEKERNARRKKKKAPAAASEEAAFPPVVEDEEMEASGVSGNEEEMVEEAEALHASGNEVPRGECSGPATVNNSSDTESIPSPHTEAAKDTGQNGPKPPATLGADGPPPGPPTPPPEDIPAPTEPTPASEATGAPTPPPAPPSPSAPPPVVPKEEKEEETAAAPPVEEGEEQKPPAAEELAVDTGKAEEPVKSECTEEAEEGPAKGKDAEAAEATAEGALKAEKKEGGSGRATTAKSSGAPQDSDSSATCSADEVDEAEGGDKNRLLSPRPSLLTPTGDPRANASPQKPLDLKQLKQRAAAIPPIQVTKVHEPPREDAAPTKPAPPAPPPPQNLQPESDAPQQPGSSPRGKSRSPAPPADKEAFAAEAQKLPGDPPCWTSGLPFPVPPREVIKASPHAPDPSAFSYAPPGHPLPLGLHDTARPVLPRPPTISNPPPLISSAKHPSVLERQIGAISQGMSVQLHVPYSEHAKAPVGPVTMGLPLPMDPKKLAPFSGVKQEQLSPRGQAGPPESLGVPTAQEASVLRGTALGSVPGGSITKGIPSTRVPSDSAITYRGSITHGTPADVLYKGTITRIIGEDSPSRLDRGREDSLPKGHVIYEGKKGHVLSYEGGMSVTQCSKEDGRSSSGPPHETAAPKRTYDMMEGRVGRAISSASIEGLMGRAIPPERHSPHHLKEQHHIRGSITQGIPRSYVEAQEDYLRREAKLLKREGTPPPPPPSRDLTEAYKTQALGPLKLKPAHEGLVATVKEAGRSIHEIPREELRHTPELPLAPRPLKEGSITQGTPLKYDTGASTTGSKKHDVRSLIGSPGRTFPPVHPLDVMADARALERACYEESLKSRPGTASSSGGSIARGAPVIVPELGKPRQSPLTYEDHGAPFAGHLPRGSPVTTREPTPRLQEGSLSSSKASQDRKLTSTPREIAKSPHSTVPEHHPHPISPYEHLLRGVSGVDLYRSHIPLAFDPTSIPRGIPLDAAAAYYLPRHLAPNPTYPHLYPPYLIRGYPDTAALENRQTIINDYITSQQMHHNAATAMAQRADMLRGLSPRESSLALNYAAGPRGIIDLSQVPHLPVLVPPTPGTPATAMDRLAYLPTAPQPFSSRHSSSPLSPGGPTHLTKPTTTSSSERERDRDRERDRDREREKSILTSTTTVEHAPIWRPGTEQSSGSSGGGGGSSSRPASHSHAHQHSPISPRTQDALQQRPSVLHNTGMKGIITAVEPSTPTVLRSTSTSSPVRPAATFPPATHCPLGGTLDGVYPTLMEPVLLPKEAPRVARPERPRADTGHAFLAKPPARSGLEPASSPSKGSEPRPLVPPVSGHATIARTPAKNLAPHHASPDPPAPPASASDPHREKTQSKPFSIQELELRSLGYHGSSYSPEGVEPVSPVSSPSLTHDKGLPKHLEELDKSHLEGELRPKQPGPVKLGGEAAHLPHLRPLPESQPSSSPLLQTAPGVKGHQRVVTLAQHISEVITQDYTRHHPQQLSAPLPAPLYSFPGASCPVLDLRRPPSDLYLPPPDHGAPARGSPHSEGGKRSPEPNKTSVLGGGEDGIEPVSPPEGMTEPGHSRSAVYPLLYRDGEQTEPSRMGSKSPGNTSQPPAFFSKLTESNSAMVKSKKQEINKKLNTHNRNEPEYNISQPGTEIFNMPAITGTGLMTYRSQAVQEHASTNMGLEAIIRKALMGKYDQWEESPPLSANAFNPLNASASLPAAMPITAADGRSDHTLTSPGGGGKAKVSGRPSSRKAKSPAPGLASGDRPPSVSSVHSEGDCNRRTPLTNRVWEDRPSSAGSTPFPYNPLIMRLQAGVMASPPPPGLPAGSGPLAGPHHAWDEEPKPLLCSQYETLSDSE

As to `O=C(NO)c1ccc(Nc2c3ccccc3nc3ccccc23)cc1`, the IC50 is 570 nM at Histone deacetylase 9; 25 nM in data set [1]; 340 nM at Histone deacetylase 1; 1570 nM at Histone deacetylase 2; 1220 nM in data set [3]. Further, the inhibition was 41% in data set [2] and “Dose-dependent effect” in data set [4]. The concentration for a half-maximal effect (EC50) in [4] turned out to be 7960 nM; in [5], 8000 nM. In addition, the Activity entry with Hippocampal neurone is “Dose-dependent effect”. Moreover, in [6], the half-life at 1 µM turned out to be 33.9 min. The same compound showed a CLint in data set [7] of 40.7 µL/min/mg. The Papp at 2 h, 5 µM with MDR1 turned out to be 2.72 ×10⁻⁶ cm/s.

As for `O=C(NO)c1ccc(Nc2c3ccccc3nc3ccc(Br)cc23)cc1`, the half-inhibitory concentration (IC50) on Histone deacetylase 9 amounted to 5510 nM; in [1], 26 nM; on Histone deacetylase 1, 90 nM; at Histone deacetylase 2, 480 nM; in [3] it was 330 nM. The values for the inhibition in data set [2] and in data set [4] were 70% and “Dose-dependent effect”, respectively. The half-maximal effective concentration (EC50) in data set [4] came to 580 nM; in data set [5], 8000 nM. Moreover, the Activity entry with Hippocampal neurone was “Dose-dependent effect”. This compound also displayed a half-life at 1 µM in data set [6] of 37.9 min. The compound also registered a CLint in [7] of 36.6 µL/min/mg. The Papp at 2 h, 5 µM with MDR1 stood at 4.57 ×10⁻⁶ cm/s.
